The record followed here is ChEMBL document CHEMBL4138298, “Synthesis of Novel Tetrahydroisoquinoline CXCR4 Antagonists with Rigidified Side-Chains” (ACS Med Chem Lett, 2018).

The structures appear in SMILES notation. Active and inactive are the calls of the source. The rule behind the calls is not given here.

What is called IC50 is the midpoint of a concentration-inhibition curve. The inhibition is the share of the control response that was lost under treatment.

Data set [1] is described as follows: Metabolic stability in mouse liver microsomes assessed as parent compound remaining. The data set is classed as ADME, microsome. On the technique in general: Liver microsomes are vesicles of endoplasmic reticulum, rich in cytochrome P450 enzymes.
Data set [2] deals with T1, C-X-C chemokine receptor type 4 (Homo sapiens, UniProt P61073). In words: Antagonist activity at CXCR4 in human CCRF-CEM cells assessed as inhibition of CXCL12-mediated calcium flux incubated for 25 mins followed by CXCL12 stimulation measured for 90 secs. The data set is classed as functional, cell-based. For orientation: A change in cytosolic calcium serves as a functional read-out for many receptors and channels.

The next data set concerns the target Cytochrome P450 2D6 (Homo sapiens, UniProt P10635). The experiment in a line: Inhibition of recombinant human CYP2D6 expressed in insect microsomes using AMMC as substrate preincubated for 30 mins followed by NADPH addition measured after 45 mins by fluorescence assay. The data set is classed as ADME.
The next data set addresses Cytochrome P450 2C19 (Homo sapiens, UniProt P33261). The experiment in a line: Inhibition of CYP2C19 (unknown origin). The data set is classed as ADME.
Data set [3] is described as follows: Metabolic stability in human liver microsomes assessed as parent compound remaining. The data set is classed as ADME, microsome.
A further data set concerns the target Cytochrome P450 3A4 (Homo sapiens, UniProt P08684). In words: Inhibition of CYP3A4 (unknown origin) using BFC as substrate. The data set is classed as ADME.
Data set [4] is described as follows: Permeability of the compound in pH 7.4 buffer after 4 hrs by PAMPA. The data set is classed as ADME. Particulars: read-out: permeability. The essentials: (§1)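 Parallel artificial membrane permeability assay (PAMPA) for passive transcellular permeability, run at pH 7.4 and at pH 5.5, with permeability reported in nm/s.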
Data set [5] in a line: Metabolic stability in rat liver microsomes assessed as parent compound remaining. The data set is classed as ADME, microsome.
The target in data set [6] is T2, Muscarinic acetylcholine receptor M3 (Homo sapiens, UniProt P20309). The experiment in a line: Antagonist activity at mAChR M3 in human CCRF-CEM cells assessed as inhibition of acetylcholine-mediated calcium flux incubated for 25 mins followed by acetylcholine stimulation measured for 90 secs. The data set is classed as functional, cell-based.
Target sequence in this assay (P20309 whole entry): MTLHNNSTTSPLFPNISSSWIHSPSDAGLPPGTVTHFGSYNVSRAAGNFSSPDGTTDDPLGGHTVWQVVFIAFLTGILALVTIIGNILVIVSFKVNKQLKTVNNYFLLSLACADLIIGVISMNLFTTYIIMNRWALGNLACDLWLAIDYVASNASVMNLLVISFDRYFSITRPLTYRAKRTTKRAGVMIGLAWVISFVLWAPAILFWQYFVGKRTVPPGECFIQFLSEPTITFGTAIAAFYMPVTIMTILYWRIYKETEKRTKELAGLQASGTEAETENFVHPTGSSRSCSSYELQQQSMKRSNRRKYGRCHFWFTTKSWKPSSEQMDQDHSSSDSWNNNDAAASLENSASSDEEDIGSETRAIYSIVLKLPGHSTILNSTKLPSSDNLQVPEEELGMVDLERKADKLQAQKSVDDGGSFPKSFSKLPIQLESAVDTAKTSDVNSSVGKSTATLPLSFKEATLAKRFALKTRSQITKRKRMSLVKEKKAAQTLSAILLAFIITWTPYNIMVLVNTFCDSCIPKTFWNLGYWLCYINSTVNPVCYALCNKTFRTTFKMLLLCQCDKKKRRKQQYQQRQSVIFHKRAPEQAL
The target of a further data set is T3, Cytochrome P450 2C8 (Homo sapiens, UniProt P10632).
T3 sequence (P10632 whole entry): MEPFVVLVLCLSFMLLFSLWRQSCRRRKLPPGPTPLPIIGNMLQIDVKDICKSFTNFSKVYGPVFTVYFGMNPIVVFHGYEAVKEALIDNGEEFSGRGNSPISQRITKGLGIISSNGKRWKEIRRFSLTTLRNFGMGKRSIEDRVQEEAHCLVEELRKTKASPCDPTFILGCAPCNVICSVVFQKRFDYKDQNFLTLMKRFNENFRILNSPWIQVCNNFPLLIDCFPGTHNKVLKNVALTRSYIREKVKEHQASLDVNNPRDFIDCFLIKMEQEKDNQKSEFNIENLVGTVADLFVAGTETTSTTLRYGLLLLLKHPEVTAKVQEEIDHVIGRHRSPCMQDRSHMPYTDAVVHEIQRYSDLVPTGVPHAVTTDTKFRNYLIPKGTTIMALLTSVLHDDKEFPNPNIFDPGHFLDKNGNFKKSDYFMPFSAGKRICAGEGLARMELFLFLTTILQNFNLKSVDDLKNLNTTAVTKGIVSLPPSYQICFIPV
In words: Inhibition of CYP2C8 (unknown origin). The data set is classed as ADME.

Data set [7] is described as follows: Permeability of the compound in pH 5.5 buffer after 4 hrs by PAMPA. The data set is classed as ADME. The conditions noted are these: for Papp at 4 h: PAMPA, pH 5.5, read-out: permeability; for permeability: pampa, pH 5.5, 4 h, 4 h. Put shortly: as §1
A general note: In PAMPA a lipid-coated filter parts donor from acceptor wells.

Data set [8] has as its target T2, Muscarinic acetylcholine receptor M3. The experiment in a line: Antagonist activity at mAChR M3 in human CCRF-CEM cells assessed as inhibition of acetylcholine-mediated calcium flux incubated for 25 mins followed by acetylcholine stimulation measured for 90 secs relative to control. The data set is classed as functional, cell-based.
Target sequence in this assay (P20309 whole entry, looked up): as the sequence (P20309 whole entry) above
For data set [9] the target is unchanged. The experiment in a line: Agonist activity at mAChR M3 in human CCRF-CEM cells assessed as increase in calcium flux incubated for 90 secs. The data set is classed as functional, cell-based.
Target sequence in this assay (P20309 whole entry, looked up): as the sequence (P20309 whole entry) above
In data set [10] the target is T1, C-X-C chemokine receptor type 4. In words: Agonist activity at CXCR4 in human CCRF-CEM cells assessed as increase in calcium flux incubated for 90 secs. The data set is classed as functional, cell-based.

Cytochrome P450 3A4, sequence (P08684 whole entry): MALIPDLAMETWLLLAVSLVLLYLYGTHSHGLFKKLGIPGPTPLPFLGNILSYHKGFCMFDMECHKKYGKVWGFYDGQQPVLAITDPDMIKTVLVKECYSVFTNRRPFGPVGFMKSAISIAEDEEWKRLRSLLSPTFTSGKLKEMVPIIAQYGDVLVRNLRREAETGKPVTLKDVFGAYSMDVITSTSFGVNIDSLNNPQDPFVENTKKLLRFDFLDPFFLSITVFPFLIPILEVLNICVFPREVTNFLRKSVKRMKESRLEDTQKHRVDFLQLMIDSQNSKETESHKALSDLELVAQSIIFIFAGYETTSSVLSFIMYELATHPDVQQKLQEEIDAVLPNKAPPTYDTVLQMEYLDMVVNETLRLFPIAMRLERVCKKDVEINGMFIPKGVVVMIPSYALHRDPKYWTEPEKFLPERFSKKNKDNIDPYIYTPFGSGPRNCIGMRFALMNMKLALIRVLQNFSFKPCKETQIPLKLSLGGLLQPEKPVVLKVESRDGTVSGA
Cytochrome P450 2D6, sequence (P10635 whole entry): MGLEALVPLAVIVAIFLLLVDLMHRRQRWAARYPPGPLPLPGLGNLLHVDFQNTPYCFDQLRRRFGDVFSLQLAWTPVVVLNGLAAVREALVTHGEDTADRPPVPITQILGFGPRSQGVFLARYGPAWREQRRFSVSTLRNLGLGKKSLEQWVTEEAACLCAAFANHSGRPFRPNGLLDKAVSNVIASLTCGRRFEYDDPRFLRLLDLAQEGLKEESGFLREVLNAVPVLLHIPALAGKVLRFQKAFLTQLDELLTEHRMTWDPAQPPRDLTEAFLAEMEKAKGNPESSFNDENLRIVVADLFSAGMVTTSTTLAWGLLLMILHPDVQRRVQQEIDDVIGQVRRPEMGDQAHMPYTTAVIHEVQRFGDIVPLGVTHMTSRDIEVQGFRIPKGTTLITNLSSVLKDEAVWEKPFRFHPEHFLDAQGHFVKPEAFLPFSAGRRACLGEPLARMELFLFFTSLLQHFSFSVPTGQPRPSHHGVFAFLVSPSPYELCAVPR
T1 sequence (P61073 whole entry): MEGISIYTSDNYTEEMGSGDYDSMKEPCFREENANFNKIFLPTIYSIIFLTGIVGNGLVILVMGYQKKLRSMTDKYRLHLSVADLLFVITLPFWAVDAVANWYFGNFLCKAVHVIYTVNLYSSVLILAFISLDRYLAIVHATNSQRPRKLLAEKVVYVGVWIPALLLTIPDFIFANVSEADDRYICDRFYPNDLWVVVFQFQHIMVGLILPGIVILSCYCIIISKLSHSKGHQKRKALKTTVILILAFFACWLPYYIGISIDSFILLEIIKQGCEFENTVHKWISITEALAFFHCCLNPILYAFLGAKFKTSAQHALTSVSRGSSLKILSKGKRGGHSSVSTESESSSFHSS
Cytochrome P450 2C19, sequence (P33261 whole entry): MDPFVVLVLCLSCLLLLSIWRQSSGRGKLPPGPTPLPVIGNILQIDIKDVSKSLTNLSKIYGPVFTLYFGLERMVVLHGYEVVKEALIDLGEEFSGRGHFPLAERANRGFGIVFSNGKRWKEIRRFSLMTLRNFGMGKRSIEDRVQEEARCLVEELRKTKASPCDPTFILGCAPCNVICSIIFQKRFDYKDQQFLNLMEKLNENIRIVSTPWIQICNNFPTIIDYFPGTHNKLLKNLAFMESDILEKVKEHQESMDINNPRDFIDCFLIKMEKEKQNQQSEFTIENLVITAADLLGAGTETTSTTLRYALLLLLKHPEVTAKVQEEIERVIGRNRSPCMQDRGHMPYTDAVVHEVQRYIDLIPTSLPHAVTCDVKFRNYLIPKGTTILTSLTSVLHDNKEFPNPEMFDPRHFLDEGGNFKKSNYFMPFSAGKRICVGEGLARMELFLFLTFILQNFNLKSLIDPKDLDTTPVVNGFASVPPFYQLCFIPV

With `C/C(CN)=C(/F)CN(C[C@H]1Cc2ccccc2CN1)[C@H]1CCCc2cccnc21`, the Stability in data set [1] is 61%; in data set [3] it was 97%; in [5], 72%. For the same compound, the IC50 amounted to 44 nM in data set [2]; 140 nM on Cytochrome P450 2D6; 19000 nM against Cytochrome P450 2C19; 2400 nM against Cytochrome P450 3A4; 8800 nM in [6]. In addition, in data set [4], the Papp at 4 h is 22 ×10⁻⁶ cm/s.

Take `C/C(CN(C[C@H]1Cc2ccccc2CN1)[C@H]1CCCc2cccnc21)=C(/F)CN`: the Stability in [1] is recorded as 15%; in [3] it was 35%; in data set [5] it was 61%. Also, the IC50 in data set [2] was 1800 nM; at Cytochrome P450 2D6 it was 110 nM; at Cytochrome P450 3A4 it was 1800 nM; in [6] it was greater than 17000 nM; on Cytochrome P450 2C8 it was 18000 nM. Moreover, the Papp at 4 h in data set [4] is 70 ×10⁻⁶ cm/s.

Turning to `NC(=O)NC/C=C\CN(C[C@H]1Cc2ccccc2CN1)[C@H]1CCCc2cccnc21`, the values for the Stability in [1], in data set [3] and in data set [5] were 2%, 73% and 2%, respectively. Moreover, the IC50 is 210 nM in data set [2], 470 nM on Cytochrome P450 2D6 and greater than 16000 nM in data set [6]. In addition, the Papp at 4 h in [4] worked out at 11 ×10⁻⁶ cm/s; in [7], 1.3 ×10⁻⁶ cm/s.

As for `N[C@H]1CC[C@H](CN(C[C@H]2Cc3ccccc3CN2)[C@H]2CCCc3cccnc32)CC1`, the Stability was 44% in [1], 39% in data set [3] and 51% in data set [5]. Besides, the IC50 is 280 nM in [2], 760 nM at Cytochrome P450 2D6, 10000 nM at Cytochrome P450 3A4 and greater than 33000 nM in [6]. In addition, the Papp at 4 h in data set [4] stood at 1.2 ×10⁻⁶ cm/s.

Turning to `N[C@H]1CC[C@H](N(C[C@H]2Cc3ccccc3CN2)[C@H]2CCCc3cccnc32)CC1`, the Stability was 77% in data set [1], 95% in data set [3] and 71% in [5]. For the same compound, the IC50 in data set [2] was 34 nM; at Cytochrome P450 2D6, 2500 nM; on Cytochrome P450 3A4, greater than 20000 nM; in [6], greater than 33000 nM. Moreover, the Papp at 4 h amounted to 3.7 ×10⁻⁶ cm/s in data set [4] and 0.6 ×10⁻⁶ cm/s in [7].

`NCC1CC1CN(C[C@H]1Cc2ccccc2CN1)[C@H]1CCCc2cccnc21` (single isomer, unassigned; diastereomer 1) [listing 1 of 2 here]: the inhibition in [8] was 51%.

For `C/C(CN(C[C@H]1Cc2ccccc2CN1)[C@H]1CCCc2cccnc21)=C(\F)CN`, the Stability in data set [1] turned out to be 1%; in [3], 51%; in [5] it was 6%. The IC50 on Cytochrome P450 2D6 is 190 nM; against Cytochrome P450 3A4 it was 13000 nM; in [6] it was 9600 nM. Further, the Papp at 4 h in data set [4] worked out at 55 ×10⁻⁶ cm/s; in [7], 28 ×10⁻⁶ cm/s.

As to `NC/C=C\CN(C[C@H]1Cc2ccccc2CN1)[C@H]1CCCc2cccnc21`, the Stability in data set [1] was found to be 4%; in data set [3], 100%; in data set [5], 4%. Further, the IC50 came out at 10 nM in data set [2] and 610 nM in [6]. The Papp at 4 h in [4] amounted to 57 ×10⁻⁶ cm/s.

In the case of `FC1(F)CCC(NC/C=C\CN(C[C@H]2Cc3ccccc3CN2)[C@H]2CCCc3cccnc32)CC1`, the Stability in data set [1] was determined as 3%; in [3], 44%; in data set [5], 1%. Moreover, the outcome in data set [9] and in [10] was Active. Also, the results for the IC50 (on Cytochrome P450 2D6; in [6]) were 540 nM and 11000 nM, respectively. Besides, the Papp at 4 h in data set [4] was found to be 1.3 ×10⁻⁶ cm/s.

On to `NCC1CC1CN(C[C@H]1Cc2ccccc2CN1)[C@H]1CCCc2cccnc21` (single isomer, unassigned; diastereomer 2), for which, in [1], the Stability was 4%. Besides, the IC50 came to 13 nM in data set [2], 270 nM on Cytochrome P450 2D6 and 13000 nM in data set [6]. Moreover, the permeability in data set [7] was found to be 8.8 ×10⁻⁶ cm/s.

As for `C/C(=C/CN(C[C@H]1Cc2ccccc2CN1)[C@H]1CCCc2cccnc21)CN`, the results for the Stability in data set [1], in data set [3] and in [5] were 2%, 100% and 1%, respectively. The IC50 in data set [2] was 8.6 nM; on Cytochrome P450 2D6, less than 27 nM; at Cytochrome P450 3A4 it was greater than 20000 nM; in data set [6], 32 nM. The Papp at 4 h in data set [4] amounted to 1.1 ×10⁻⁶ cm/s; in data set [7], 0.4 ×10⁻⁶ cm/s.

`C/C(CN)=C(\F)CN(C[C@H]1Cc2ccccc2CN1)[C@H]1CCCc2cccnc21`: the Stability in [1] was 2%; in data set [3], 100%; in data set [5] it was 2%. The IC50 in [2] was 28 nM; at Cytochrome P450 2D6, 59 nM; against Cytochrome P450 3A4, 15000 nM; in data set [6], 770 nM. In addition, the Papp at 4 h was 49 ×10⁻⁶ cm/s in [4] and 5 ×10⁻⁶ cm/s in [7].

For the compound `C/C(=C/CN)CN(C[C@H]1Cc2ccccc2CN1)[C@H]1CCCc2cccnc21`, the figures for the Stability in data set [1], in [3] and in data set [5] were 2%, 96% and 2%, respectively. Moreover, the IC50 at Cytochrome P450 2D6 is 88 nM; at Cytochrome P450 3A4 it was greater than 20000 nM; in [6], 1100 nM. The Papp at 4 h in data set [4] stood at 25 ×10⁻⁶ cm/s; in data set [7], 8.3 ×10⁻⁶ cm/s.

For `NCC1=C(CN(C[C@H]2Cc3ccccc3CN2)[C@H]2CCCc3cccnc32)CCCC1`, the values for the Stability in [1], in [3] and in data set [5] were 2%, 65% and 1%, respectively. In addition, the values for the IC50 (in data set [2]; at Cytochrome P450 2D6; in data set [6]) were 230 nM, 180 nM and 23000 nM, respectively. Moreover, in [7], the Papp at 4 h was 17 ×10⁻⁶ cm/s.

Regarding `NCC1CC1CN(C[C@H]1Cc2ccccc2CN1)[C@H]1CCCc2cccnc21` (single isomer, unassigned; diastereomer 1) [listing 2 of 2 here], the Stability in data set [1] worked out at 1%; in [3] it was 100%; in data set [5], 1%. Besides, the IC50 is 6.4 nM in [2], 540 nM at Cytochrome P450 2D6 and greater than 33000 nM in data set [6]. Besides, the Papp at 4 h in data set [4] worked out at 13 ×10⁻⁶ cm/s. In data set [7], this compound displayed a permeability of 0.8 ×10⁻⁶ cm/s.

As to `NC[C@H]1CC[C@H](CN(C[C@H]2Cc3ccccc3CN2)[C@H]2CCCc3cccnc32)CC1`, the Stability in [1] amounted to 92%; in data set [3], 63%; in data set [5] it was 86%. Also, the half-inhibitory concentration (IC50) at Cytochrome P450 2D6 worked out at 12000 nM; against Cytochrome P450 2C19 it was 9100 nM; in data set [6], 10000 nM; on Cytochrome P450 2C8, 4100 nM.

With `N[C@H]1CC[C@@H](N(C[C@H]2Cc3ccccc3CN2)[C@H]2CCCc3cccnc32)CC1`, the Stability in data set [1] was 56%; in data set [3], 86%; in [5], 24%. The 50% inhibitory concentration (IC50) is 1800 nM in data set [2], 81 nM at Cytochrome P450 2D6, greater than 20000 nM against Cytochrome P450 3A4 and greater than 33000 nM in [6]. For the same compound, in data set [7], the Papp at 4 h was found to be 1 ×10⁻⁶ cm/s.
